Here are results for 8 molecules from paper PMC3915044 (Integrative biology : quantitative biosciences from nano to …, 2013).

SMILES strings stand for the structures. “Also recorded” adds a separate entry of the source.

Data set [1] is described as follows: Lipophilicity, n-octanol/water partition. The class given is physicochemical. In short, it runs like this:
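Shake-flask method: n-octanol and water were premixed and left overnight. Test compound was added to the aqueous phase at 500 µM and mixed with an equal volume of n-octanol. Absorbance was measured in each phase, and log P was calculated as log[Ao/Aw].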

Data set [2] deals with CL1-0 cells. The experiment in a line: Subcellular localization by epi-fluorescence/confocal microscopy. It is filed as cell-based, human. Conditions: for subcellular localization (nucleus versus mitochondria): CL1-0 human lung cancer cells, fluorescence microscopy.
For data set [3], the system named is MCF-7/ADR cells. The data set can be described thus: Flow cytometry of relative fluorescence changes. The class given is cell-based, human. Conditions: for relative fluorescence change upon verapamil: 50 µM verapamil (P-glycoprotein inhibition); for relative fluorescence change upon LeuLeuOMe: 0.5 mM LeuLeuOMe. Background: In flow cytometry, cells or beads pass a laser one at a time.

For data set [4], the system named is MCF-7/ADR cells. The experiment in a line: Cytotoxicity of doxorubicin. The class given is cell-based. Conditions: Homo sapiens, NCI/ADR-RES, read-out: cytotoxicity IC50.
In data set [5] the test system is CL1-0 cells. The data set can be described thus: Lysosomal membrane permeabilization. It is filed as cell-based, human.
Data set [6] relates to MRC-5 cells. The experiment in a line: Lysosomal membrane permeabilization. It is filed as cell-based, human.
In data set [7] the test system is primary human normal foreskin fibroblast cell line (BJ). The data set can be described thus: Cytoplasmic microinjection. The class given is cell-based. Conditions: BJ cells, 5 min after injection. In short, it runs like this: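 BJ primary foreskin fibroblasts were grown on glass coverslips in EMEM with 10% FBS. At 37°C, the cytoplasm was co-microinjected with 170 µM test compound and 2.5 mg ml−1 Texas Red 70-kDa dextran, which cannot cross nuclear pores. After 5 min incubation, cells were moved to fresh CO2-independent medium and imaged live.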

Data set [8] concerns MRC-5 cells. The experiment in a line: Subcellular localization by epi-fluorescence/confocal microscopy. The class given is cell-based, human.
In the next data set the test system is MCF-7 cells. The experiment in a line: Subcellular localization by fluorescence microscopy. It is filed as cell-based, human. Conditions: drug-sensitive MCF-7, 5 µM BMVC.
Data set [9] deals with MRC-5 cells. The data set can be described thus: Flow cytometry of fluorescence intensity. It is filed as cell-based, human. Conditions: MRC-5, LeuLeuOMe treatment. Summed up: (§1)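 CL1-0 and MRC-5 cells were loaded with 1 µM carbazole dication for 5 h and exposed to 0, 0.5 or 1 mM lysosomotropic agent. Mean fluorescence was taken at 564–606 nm with 488 nm excitation and expressed as a ratio across treatments; three independent experiments.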

In another data set the test system is normal and cancer cells. The experiment in a line: Low temperature. Conditions: incubation at 4°C, energy-dependent mechanisms inhibited. The class given is cell-based. In short, it runs like this:
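Cells were precooled at 4°C for 1 h to block energy-dependent uptake, then incubated with 1 µM test compound for 1 h. Cells were co-stained for 10 min with 1 ng ml−1 Hoechst 33342 (membrane-permeant) or Hoechst 33258 (impermeant) as controls. Imaging was by epi-fluorescence microscopy.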

Data set [10] deals with CL1-0 cells. The data set can be described thus: Flow cytometry of fluorescence intensity. The class given is cell-based, human. In short, it runs like this: as §1
The test system of data set [11] is MCF-7/ADR cells. The data set can be described thus: Subcellular localization by fluorescence microscopy. The class given is cell-based, human.
In the next data set the test system is normal cells. The experiment in a line: Effect of lysosomal pH-raising agents on nuclear fluorescence of BMVC. It is filed as cell-based. Conditions: agents raise internal pH of lysosomes.

Consider `C[n+]1ccc(/C=C/c2ccc3c(c2)c2cc(/C=C/c4cc[n+](C)cc4)ccc2n3CCOCCOCCOCC[N+]2(C)CCCCC2)cc1.[I-].[I-].[I-]` [BMVC-8C3O], for which the “lipophilicity (log P), in words” value in data set [1] is “lower lipophilicity”. Also, in the data set with CL1-0 cells [2], the “subcellular localization (nucleus versus mitochondria)” value was “localized to both the nucleus and the mitochondria”.
For `COc1cccc2c1C(=O)c1c(O)c3c(c(O)c1C2=O)C[C@@](O)(C(=O)CO)C[C@@H]3O[C@H]1C[C@H](N)[C@H](O)[C@H](C)O1` [doxorubicin, reference compound], in the data set on MCF-7/ADR cells [3], the “relative fluorescence change upon verapamil” value is listed as “increased twofold” and the “relative fluorescence change upon LeuLeuOMe” value is reported as “no difference in doxorubicin fluorescence”. Further, in the data set with MCF-7/ADR cells [4], the IC50 is not below 20 µM.
`COC(=O)[C@H](CC(C)C)NC(=O)[C@@H](N)CC(C)C` [LeuLeuOMe, L-leucyl-L-leucine methyl ester]: the lysosomal membrane permeabilization entry with CL1-0 cells [5] and in the data set on MRC-5 cells [6] was “increases lysosomal membrane permeabilization” each time.
Regarding `C[n+]1ccc(C=Cc2ccc3[nH]c4ccc(C=Cc5cc[n+](C)cc5)cc4c3c2)cc1.[I-].[I-]` [BMVC, 3,6-bis(1-methyl-4-vinylpyridinium) carbazole diiodide], the “localization after microinjection into the cytoplasm” value in data set [7] is given as “rapidly accumulated in the nuclei”. For the same molecule, in the data set with MRC-5 cells [8] (MRC-5, 5 µM BMVC 24 h then LeuLeuOMe 0.5 mM 1 h), the “BMVC fluorescence localization after LeuLeuOMe” value is given as “can be detected in the nucleus”. For the same molecule, the “nuclear fluorescence in fixed and permeabilized cells” value with MRC-5 cells [8] (MRC-5 fixed and permeabilized (4% formaldehyde, 0.1% Triton X-100)) is “strong BMVC fluorescence similar to that in CL1-0 cells”. Further, in the data set with MRC-5 cells [8] (MRC-5 normal lung cells, confocal microscopy), the “lysosomal retention / co-localization with LysoTracker” value was “colocalized with LysoTracker red but not MitoTracker red”. Also, in the data set on MRC-5 cells [8] (MRC-5 normal lung cells, fluorescence microscopy), the nuclear fluorescence result was “no fluorescence was observed in the nuclei”. Moreover, in the data set on MCF-7 cells, the subcellular localization result is “released from the lysosomes and entered the nucleus”. In addition, in the data set with MRC-5 cells [9], the “BMVC fluorescence intensity change after LeuLeuOMe” value was “increase in the fluorescence intensity”. Moreover, in the data set with normal and cancer cells, the “fluorescence detected in cells at 4°C (uptake)” value (“fluorescence detected in cells” below) is “not detected”. Besides, the time-dependent fluorescent intensity result with CL1-0 cells [10] (1 µM BMVC, flow cytometry, CL1-0 compared with MRC-5) is “significantly higher in CL1-0 than in MRC-5 cells”. Also, the “BMVC fluorescence change after LeuLeuOMe” value with CL1-0 cells [10] (CL1-0, LeuLeuOMe treatment) is recorded as “small increase in BMVC fluorescence”. In the data set on MCF-7/ADR cells [3], the “relative fluorescence change upon verapamil” value is “without affecting BMVC fluorescence” and the “relative fluorescence change upon LeuLeuOMe” value was “more than tenfold”. Also, the “nuclear fluorescence upon LeuLeuOMe treatment” value in the data set on MCF-7/ADR cells [11] (MCF-7/ADR, LeuLeuOMe, confocal microscopy) is recorded as “increased nuclear BMVC fluorescence”. For the same molecule, the “subcellular localization / lysosomal retention” value in the data set with MCF-7/ADR cells [11] (drug-resistant MCF-7/ADR) is “localized to the lysosomes; also recorded: retained in the lysosomes”. In addition, in the data set with CL1-0 cells [2] (CL1-0 cancer cells, confocal microscopy), the “lysosomal retention / co-localization with LysoTracker” value is “partially colocalized with MitoTracker red, but not LysoTracker red”. Also, the “subcellular localization (nucleus versus mitochondria)” value in the data set with CL1-0 cells [2] was “strong fluorescent signal was observed in the nuclei; also recorded: localize to the nuclei to a greater extent than the mitochondria”. Further, the “fluorescent signal in cancer cell nuclei upon DNase treatment” value with CL1-0 cells [2] (fixed CL1-0 cells, DNase) is given as “dramatically reduced”. In addition, in the data set on CL1-0 cells [2] (fixed CL1-0 cells, RNase), the “fluorescent signal in cancer cell nuclei upon RNase treatment” value is reported as “moderately reduced”.
Consider `Cl.N` [NH4Cl, ammonium chloride], for which the “effect on nuclear fluorescence of BMVC” value with normal cells is “increased nuclear fluorescence of BMVC”.
With `CCOc1ccc(-c2nc3ccc(-c4nc5ccc(N6CCN(C)CC6)cc5[nH]4)cc3[nH]2)cc1` [Hoechst 33342], the “fluorescence detected in cells” value with normal and cancer cells was “readily detected in the cells”.
For the molecule `CN1CCN(c2ccc3[nH]c(-c4ccc5[nH]c(-c6ccc(O)cc6)nc5c4)nc3c2)CC1` [Hoechst 33258], in the data set with normal and cancer cells, the “fluorescence detected in cells” value is “not detected”.
Regarding `CCN(CC)CCCC(C)Nc1ccnc2cc(Cl)ccc12` (centres unmarked) [chloroquine], the “effect on nuclear fluorescence of BMVC” value in the data set with normal cells was “increased nuclear fluorescence of BMVC”.

Usually IC50 stands for the concentration needed to halve the response being measured.
